Drawing on ChEMBL document CHEMBL1156226, “Synthesis and structure-activity relationship studies of peptidomimetic PKB/Akt inhibitors: the significance of backbone interactions” (Bioorg Med Chem, 2010), this text covers inhibition for eleven compounds.

Square brackets hold non-standard residues; d marks the D form. Peptide text beside a SMILES is read from it. Gly(N-4-hydroxybenzyl) = O=C(O)CNCc1ccc(O)cc1; Gly(N-(CH2)3-guanidino) = N=C(N)NCCCNCC(=O)O; hLeu = CC(C)CC[C@H](N)C(=O)O; NMeNva = CCC[C@H](NC)C(=O)O; Nva = CCC[C@H](N)C(=O)O; Dap = NC[C@H](N)C(=O)O; NPrGly = CCCNCC(=O)O

In this assay the target is RAC-alpha serine/threonine-protein kinase (Homo sapiens, UniProt P31749). Description: Inhibition of PKB at 100 uM by radioactive kinase assay relative to control. Summed up:
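PKB/Akt enzyme HisAPHPKBEEEFlag, partly purified in one step on Ni-NTA agarose. The radioactive kinase reaction contains 50 mM Hepes pH 7.4, 0.1 mM EGTA, 0.1% 2-mercaptoethanol, 10 mM magnesium acetate, 3 uM RPRTSSF peptide substrate, 10 uM [γ32P]ATP and 0.005 units enzyme. Inhibition is given as percent reduction of activity against a no-inhibitor control. IC50 values, with 95% confidence ranges, come from curve fitting.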

Sequence of RAC-alpha serine/threonine-protein kinase (P31749 whole entry): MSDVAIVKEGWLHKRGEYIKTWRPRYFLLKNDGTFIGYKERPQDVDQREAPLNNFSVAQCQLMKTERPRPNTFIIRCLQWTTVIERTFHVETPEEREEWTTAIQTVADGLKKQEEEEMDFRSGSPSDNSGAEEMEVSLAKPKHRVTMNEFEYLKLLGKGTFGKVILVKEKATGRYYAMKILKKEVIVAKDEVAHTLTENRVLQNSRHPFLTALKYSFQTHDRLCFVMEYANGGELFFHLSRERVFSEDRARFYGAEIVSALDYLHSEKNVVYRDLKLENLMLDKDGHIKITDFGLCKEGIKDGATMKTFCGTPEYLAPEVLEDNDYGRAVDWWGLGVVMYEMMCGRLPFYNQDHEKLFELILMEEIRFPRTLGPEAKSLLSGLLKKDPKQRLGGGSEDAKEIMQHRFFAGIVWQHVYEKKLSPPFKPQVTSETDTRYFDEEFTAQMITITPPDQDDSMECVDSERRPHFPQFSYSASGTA

Take `CCCN(CC(=O)N[C@@H](Cc1ccc(O)cc1)C(=O)N[C@@H](CN)C(=O)N[C@@H](CCC(C)C)C(N)=O)C(=O)[C@H](CCCNC(=N)N)NC(=O)[C@@H]1CCCN1C(=O)[C@H](CCCNC(=N)N)NC(C)=O` (Ac-RPR[NPrGly]Y[Dap][hLeu]-NH2): the inhibition worked out at 0%.
In the case of `CCC[C@H](NC(=O)[C@H](CCCNC(=N)N)NC(=O)[C@@H]1CCCN1C(=O)[C@H](CCCNC(=N)N)NC(C)=O)C(=O)N(CC(=O)N[C@@H](CN)C(=O)N[C@@H](CCC(C)C)C(N)=O)Cc1ccc(O)cc1` (Ac-RPR[Nva][Gly(N-4-hydroxybenzyl)][Dap][hLeu]-NH2), the inhibition amounted to 49%.
As for `CCC[C@H](NC(=O)[C@H](CCCNC(=N)N)NC(=O)[C@@H]1CCCN1C(=O)[C@H](CCCNC(=N)N)NC(C)=O)C(=O)N(CC(=O)N[C@@H](CN)C(=O)N[C@@H](CCC(C)C)C(=O)O)Cc1ccc(O)cc1` (Ac-RPR[Nva][Gly(N-4-hydroxybenzyl)][Dap][hLeu]-OH), the figure is 28%.
As for `CCC[C@@H](C(=O)N[C@@H](Cc1ccc(O)cc1)C(=O)N[C@@H](CN)C(=O)N[C@@H](CCC(C)C)C(N)=O)N(C)C(=O)[C@H](CCCNC(=N)N)NC(=O)[C@@H]1CCCN1C(=O)[C@@H](N)CCCNC(=N)N` (H-RPR[NMeNva]Y[Dap][hLeu]-NH2), the figure is 62%; as for `CCCN(CC(=O)N[C@@H](Cc1ccc(O)cc1)C(=O)N[C@@H](CN)C(=O)N[C@@H](CCC(C)C)C(N)=O)C(=O)[C@H](CCCNC(=N)N)NC(=O)[C@@H]1CCCN1C(=O)[C@@H](N)CCCNC(=N)N` (H-RPR[NPrGly]Y[Dap][hLeu]-NH2), 16%; as for `CCC[C@H](NC(=O)CN(CCCNC(=N)N)C(=O)[C@@H]1CCCN1C(=O)[C@@H](N)CCCNC(=N)N)C(=O)N[C@@H](Cc1ccc(O)cc1)C(=O)N[C@@H](CN)C(=O)N[C@@H](CCC(C)C)C(N)=O` (H-RP[Gly(N-(CH2)3-guanidino)][Nva]Y[Dap][hLeu]-NH2), 30%.
As for `CCC[C@H](NC(=O)[C@H](CCCNC(=N)N)NC(=O)[C@@H]1CCCN1C(=O)[C@@H](N)CCCNC(=N)N)C(=O)N[C@@H](Cc1ccc(O)cc1)C(=O)N(C)[C@@H](CN)C(=O)N[C@@H](CCC(C)C)C(=O)O` (HELM PEPTIDE1{R.P.R.[Nva].Y.[CN([C@@H](CN)C(=O)[*:2])[*:1]].[CC(C)CC[C@H](N[*:1])C(=O)O]}$$$$V2.0), the figure is 0%.
Regarding `CCC[C@H](NC(=O)[C@H](CCCNC(=N)N)NC(=O)[C@@H]1CCCN1C(=O)[C@@H](N)CCCNC(=N)N)C(=O)N[C@@H](Cc1ccc(O)cc1)C(=O)N(C)[C@@H](CN)C(=O)N[C@@H](CCC(C)C)C(N)=O` (HELM PEPTIDE1{R.P.R.[Nva].Y.[CN([C@@H](CN)C(=O)[*:2])[*:1]].[CC(C)CC[C@H](N[*:1])C(=O)[*:2]].[am]}$$$$V2.0), the inhibition was found to be 75%.
As for `CCC[C@H](NC(=O)[C@H](CCCNC(=N)N)NC(=O)[C@@H]1CCCN1C(=O)[C@@H](N)CCCNC(=N)N)C(=O)N[C@@H](Cc1ccc(O)cc1)C(=O)N[C@@H](CN)C(=O)N(CC(N)=O)CC(C)CC` (stereo partly specified) (HELM PEPTIDE1{R.P.R.[Nva].Y.[NC[C@H](N[*:1])C(=O)[*:2]].[CCC(C)CN(CC(=O)[*:2])[*:1]].[am]}$$$$V2.0), the figure is 39%; as for `CCC[C@H](NC(=O)[C@H](CCCNC(=N)N)N(C)C(=O)[C@@H]1CCCN1C(=O)[C@@H](N)CCCNC(=N)N)C(=O)N[C@@H](Cc1ccc(O)cc1)C(=O)N[C@@H](CN)C(=O)N[C@@H](CCC(C)C)C(=O)O` (HELM PEPTIDE1{R.P.[meR].[Nva].Y.[NC[C@H](N[*:1])C(=O)[*:2]].[CC(C)CC[C@H](N[*:1])C(=O)O]}$$$$V2.0), 42%; as for `CCC[C@H](NC(=O)[C@H](CCCNC(=N)N)NC(=O)[C@@H]1CCCN1C(=O)[C@H](CCCNC(=N)N)NC(C)=O)C(=O)N[C@@H](Cc1ccc(O)cc1)C(=O)N(C)[C@@H](CN)C(=O)N[C@@H](CCC(C)C)C(=O)O` (HELM PEPTIDE1{[ac].R.P.R.[Nva].Y.[CN([C@@H](CN)C(=O)[*:2])[*:1]].[CC(C)CC[C@H](N[*:1])C(=O)O]}$$$$V2.0), 1%.
